DAGLB inhibitor = DAGLB lipase inhibitors, primary screen, biochemical, fluorescence, HTS | actives 0.059% (n = 340,000) | Diacylglycerol lipase-beta (Homo sapiens), Q8NCG7 | HEK293T DAGLB membrane lysate, EnzChek fluorogenic substrate | inhibition, % at 5.17 µM; in the data active = inhibition above about 34%
CendR NRP1 mod = modulators of CendR peptide binding to NRP-1, primary screen, biochemical, fluorescence polarization, uHTS. Neuropilin-1 (Homo sapiens), O14786. FAM-RPARPAR peptide binding to NRP-1. inhibition, % at 25 µM. actives 0.85% (n = 360,000);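 active = inhibition or corrected inhibition above about 18%, plus a signal ratio from 0.5 to 1.5, limit read from the data, passing the limit was not always enough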
Myeloid diff 2 = induction of myeloid progenitor differentiation, primary screen, cell-based, flow cytometry, MLPCN library | ER-HoxA9 myeloid progenitors, lysozyme-GFP differentiation | calls only at 10 µM | actives 1% (n = 360,000) | AID 624256, 2012;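 active = normalized GFP-positive differentiation at or above the plate's own cutoff, the solvent-only control mean plus 3 SD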;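 note: cells exposed to compound for four days before flow analysis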
MT1-MMP act inh = blockers of MT1-MMP proenzyme processing, primary screen, HT1080 RFP-PRO-GFP cells, GFP/RFP fluorescence | GFP/RFP ratio fluorescence, overnight; percent of plate control window, DMSO zero | GFP/RFP ratio change, % at 20 µM | actives 0.061% (n = 360,000) | AID 651647, 2012;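 active = GFP/RFP ratio change of at least 30% with cell ATP level not reduced by more than half and red fluorescence within 50% of control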
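Assay system: RFP-PRO-GFP reporter HT1080 cells; read-out basis: GFP/RFP fluorescence ratio; benchmarks: DMSO wells and RFP-L50D-GFP cells; doses: 20 µM single dose, 1% DMSO; schedule: overnight cell settling, then overnight compound exposure, 37 °C, 5% CO2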
MIN6 prolif = inducers of MIN6 beta-cell proliferation, primary screen, ATP luminescence, uHTS | MIN6 cells proliferation, ATPlite luminescence, 48 h; cells starved in 0.2% serum; 100% = growth in 10% serum | proliferation, % at 10 µM | actives 0.29% (n = 330,000);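 active = compounds whose signal lies at least 3.5 SD above the mean of all wells on their plate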
SENP1 inh = human SENP1 catalytic domain inhibitors, primary screen, biochemical, FRET, uHTS. inhibition, % at 10 µM. actives 0.21% (n = 360,000). Sentrin-specific protease 1 (Homo sapiens), Q9P0U3. recombinant SENP1 catalytic domain, CyPet-SUMO1-YPet FRET cleavage;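 active = inhibition at least 30% at 10 µM, raw YFP signal under a set limit, fluorescence ratio 0.5 to 1.5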
Target sequence (Q9P0U3 419-644 limits assumed): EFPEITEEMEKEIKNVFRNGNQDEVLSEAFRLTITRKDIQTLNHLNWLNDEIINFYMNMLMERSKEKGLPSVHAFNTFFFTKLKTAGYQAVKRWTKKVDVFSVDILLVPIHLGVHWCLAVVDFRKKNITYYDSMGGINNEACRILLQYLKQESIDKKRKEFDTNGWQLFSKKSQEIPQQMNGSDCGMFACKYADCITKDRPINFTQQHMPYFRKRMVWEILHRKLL
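Material: hSENP1 catalytic domain, recombinant; medium: Tris pH 8 with BME, BSA, NP40 and catalase; compound: single concentration of 10 µM compound, 0.5% DMSO final; technique: FRET read of cyan and yellow fluorescence; timing: 50 min enzyme reaction, room temperature, light-protected; reagent: SFCypet-SUMO1-SFYpet substrate at 25 nM; control set: no-enzyme low, enzyme-DMSO high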
Myeloid diff CP1 = inducers of myeloid progenitor differentiation, confirmation, cell-based, GFP/Mac1 flow cytometry, cherry pick 01; shares compounds with Myeloid diff 2; ER-HoxA9 myeloid progenitors, GFP/Mac1 double-positive flow; calls only; actives 2% (n = 2,300); AID 651706, 2012;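 active = share of green or green-and-red cells above 9 and 9% in run 1 or 4 and 3% in run 2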
GFP autofluor = flagged as fluorescent in myeloid differentiation counter-screen; AID 651707; shares compounds with Myeloid diff 2; fluorescence response, % (test concentration not listed); actives 7.4% (n = 2,300); ER-HoxA9 myeloid progenitors, no estrogen, GFP autofluorescence flow cytometry; vehicle wells 0%, positive control 100%;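 active = over 5% cells positive for green fluorescent reporter, or over 2% positive for both it and APC stain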
A number is an active result; . = inactive; / = no result given; + = active, no number. Most compounds without a hit are left out; they make up all but 2.4% or so of the library.

SMILES	DAGLB inhibitor	CendR NRP1 mod	Myeloid diff 2	MT1-MMP act inh	MIN6 prolif	SENP1 inh	Myeloid diff CP1	GFP autofluor
CN(C)c1ccc(/C=C/c2ccc3ccccc3n2)cc1	.	.	.	.	/	.	/	/
O=C(COC(=O)c1ccc[nH]c1=O)NC1CCCCCC1	.	.	.	.	.	.	/	/
COC(=O)c1c(C)nn(-c2ccc(F)c(Cl)c2)c1-c1cc(C)on1	.	.	.	.	.	.	/	/
O=C(Nc1cccc2ccccc12)/C(=C/c1cccc([N+](=O)[O-])c1)NC(=O)c1cccs1	.	.	.	.	.	.	/	/
COc1ccc(C=C(C(C)=O)C(=O)c2ccccc2)cc1	/	.	.	.	/	.	/	/
O=C(Nc1ccc(-c2nc3ccccc3[nH]2)cc1)c1ccc2c(c1)OCO2	.	.	.	.	.	.	/	/
CCN1C(=O)/C(=C/N2CCc3ccccc3C2)SC1=S	.	.	.	.	.	.	/	/
COC(=O)c1ccccc1NC(=O)Oc1ccc(F)cc1	.	.	.	.	.	.	.	.
Cc1c(CCOC(=O)CC23CC4CC(CC(C4)C2)C3)sc[n+]1CC(=O)c1ccc(Br)cc1	.	.	+	.	.	.	.	.
COC(=O)[C@H](CCSC)NC(=O)NCc1cccs1	.	.	.	.	.	.	.	.
CCOc1ccc2nc(N(CCCN(C)C)C(=O)c3ccc4c(c3)CCCC4)sc2c1	.	.	.	/	.	.	/	/
CCOC(=O)c1c(C)[nH]c(C(=O)NCCc2ccc(OC)c(OC)c2)c1C	.	.	.	.	.	.	/	/
CCCC(=O)C1=C(O)C(C(=O)OC)C(C)(C)CC1=Nc1ccc(N)cc1 (stereo unspecified)	.	.	.	.	.	.	/	/
Cc1ccc(-c2nn3c(C)nnc3s2)cc1NC(=O)CSc1ccc(Cl)cc1	.	.	+	.	.	.	+	.
CCOC(=O)Cn1c2c(c(=N)c3ccccc31)CCC2	.	.	+	.	.	.	.	.
Cn1c(=O)c2c(=O)cc(NNC(=O)CC#N)[nH]c2n(C)c1=O	.	.	.	.	.	.	/	/
Cc1cc(C(F)(F)F)nc(SCC(=O)c2cccc([N+](=O)[O-])c2)n1	.	.	.	.	.	.	.	.
CC(C)(C)CC(C)(C)NCC(O)COc1c(F)cc(Br)cc1F (stereo unspecified)	.	.	+	.	.	.	.	.
CC1(C)O[C@@H]2C[C@H]3[C@@H]4C[C@H](F)C5=CC(=O)CC[C@]5(C)[C@H]4[C@@H](O)C[C@]3(C)[C@]2(C(=O)CO)O1	.	.	.	.	.	.	.	.
Cc1ccc(N=C2NC(=O)/C(=C/c3cn(C)c4ccccc34)S2)cc1C	.	.	+	.	/	.	.	35
CC(=Nc1ccccc1C)C1=C(O)CSC1=O	.	.	+	.	.	.	.	.
CCOc1ccc(N(CC(=O)Nc2cccc(Br)c2)S(C)(=O)=O)cc1	.	.	.	.	.	.	/	/
CCN1/C(=C2/SC(=S)NC2=O)Sc2ccccc21	.	.	.	.	.	.	/	/

Screening data from PubChem.
